Results taken from ChEMBL document CHEMBL3739383, “Cyanohydrin as an Anchoring Group for Potent and Selective Inhibitors of Enterovirus 71 3C Protease” (J Med Chem, 2015).

Assays:
Enterovirus A71 = assay: Antiviral activity against EV71 pseudotype virus infected in human Rhabdomyosarcoma cells assessed as reduction in viral replication after 24 hrs by Bright-Glo Luciferase Assay; format: functional, organism-based; conditions: Enterovirus A
Outline: (§1)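 EC50 (antiviral) or CC50 (cytotoxicity) values are averaged over three independent experiments, with error given as SEM (n=3).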

[1] = Inhibition of EV71 protease 3C using NMA-IEALFQGPPK(DNP)FR as substrate preincubated for 30 mins followed by substrate addition measured after 2 hrs by FRET analysis; parameters: species or system Enterovirus A71
[2] = Cytotoxicity against human Rhabdomyosarcoma cells after 24 hrs by WST-1 cell proliferation assay; format: cell-based; outline: as §1
[3] = Toxicity in iv dosed mouse measured for 24 hrs; format: organism-based; conditions: in vivo
Outline: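 Acute toxicity study in mice dosed by intravenous injection; the read-out is LD50 in mg/kg.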

[4] = Inhibition of EV71 protease 3C using Dabcyl-KTSAVLQSGFRKME-Edans as substrate by fluorescence analysis; parameters: species or system Enterovirus A71

Row | SMILES | EC50 (Enterovirus A71) | IC50 [1] | CC50 at 24 h [2] | LD50 at 24 h [3] | IC50 [4]
1 | O=C[C@H](C[C@@H]1CCCNC1=O)NC(=O)[C@H](Cc1ccccc1)NC(=O)/C=C/c1ccccc1 | 260 nM | 540 nM | > 100000 nM |  | 
2 | N#CC(O)[C@H](C[C@@H]1CCCNC1=O)NC(=O)[C@H](Cc1ccccc1)NC(=O)/C=C/c1ccccc1 (some centres undefined) | 120 nM | 1130 nM | > 100000 nM |  | 
3 | N#CC[C@H](C[C@@H]1CCCNC1=O)NC(=O)[C@H](Cc1ccccc1)NC(=O)/C=C/c1ccccc1 | 28400 nM | > 10000 nM | > 100000 nM |  | 
4 | CCCNC(=O)C(=O)[C@H](C[C@@H]1CCCNC1=O)NC(=O)[C@H](Cc1ccccc1)NC(=O)/C=C/c1ccccc1 | 4590 nM | 9490 nM | > 100000 nM |  | 
5 | N#CC(OC(=S)Oc1ccccc1)[C@H](C[C@@H]1CCCNC1=O)NC(=O)[C@H](Cc1ccccc1)NC(=O)/C=C/c1ccccc1 (some centres undefined) | 150 nM | 1050 nM | > 100000 nM |  | 
6 | Cc1cc(C(=O)N[C@@H](Cc2ccc(F)cc2)C(=O)N[C@H](C=O)C[C@@H]2CCCNC2=O)no1 | 110 nM | 100 nM | > 100000 nM |  | 
7 | N#C[C@H](C[C@@H]1CCCNC1=O)NC(=O)[C@H](Cc1ccccc1)NC(=O)/C=C/c1ccccc1 | > 100000 nM | > 10000 nM | > 100000 nM |  | 
8 | CC(=O)OC(C#N)[C@H](C[C@@H]1CCCNC1=O)NC(=O)[C@H](Cc1ccccc1)NC(=O)/C=C/c1ccccc1 (some centres undefined) | 100 nM | 1620 nM | > 100000 nM |  | 
9 | Cc1cc(C(=O)N[C@@H](Cc2ccc(F)cc2)C(=O)N[C@@H](C[C@@H]2CCCNC2=O)[C@H](O)C#N)no1 | 45 nM | 310 nM | > 100000 nM |  | 
10 | CCCNC(=O)C(O)[C@H](C[C@@H]1CCCNC1=O)NC(=O)[C@H](Cc1ccccc1)NC(=O)/C=C/c1ccccc1 (some centres undefined) | > 100000 nM | > 10000 nM | > 100000 nM |  | 
11 | Cc1cc(C(=O)N[C@@H](Cc2ccc(F)cc2)C(=O)N[C@@H](C[C@@H]2CCCNC2=O)[C@@H](O)C#N)no1 | 48 nM | 270 nM | > 100000 nM | 96.5 mg/kg | 
12 | O=C(/C=C/c1ccccc1)N[C@@H](Cc1ccccc1)C(=O)N[C@H](CO)C[C@@H]1CCCNC1=O | > 100000 nM | > 10000 nM | > 100000 nM |  | 
13 | Cc1cc(C(=O)N[C@@H](Cc2ccc(F)cc2)C(=O)N[C@@H](C[C@@H]2CCCNC2=O)C(O)C#N)no1 (some centres undefined) | 56 nM | 280 nM | > 100000 nM |  | 
14 | O=C[C@H](C[C@@H]1CCNC1=O)NC(=O)[C@H](Cc1ccccc1)NC(=O)/C=C/c1ccccc1 | 3070 nM | 3810 nM | > 100000 nM |  | 
15 | CCOC(=O)/C=C/[C@H](C[C@@H]1CCNC1=O)NC(=O)[C@@H](CC(=O)[C@@H](NC(=O)c1cc(C)on1)C(C)C)Cc1ccc(F)cc1 [RUPINTRIVIR] |  |  |  |  | 2300 nM
